Laboratory results taken from ChEMBL document CHEMBL1159046, “New thalidomide analogues derived through Sonogashira or Suzuki reactions and their TNF expression inhibition profiles” (Bioorg Med Chem, 2010).
Calls of active or inactive are those of the source. No cut-off for these calls is given here.

Legend:
Jurkat [1] = test: Inhibition of NF-kappaB-mediated TNF expression in human Jurkat T cells coexpressing GFP reporter gene at 100 uM by flow cytometry; format: cell-based
Procedure, shortened: (§1)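 Jurkat cells stably carrying GFP under an NF-κB-responsive human TNF promoter (FRT-Jurkat TNF) were treated with racemic compound (0.1% DMSO final) for 24 h. GFP was read by flow cytometry at 515 nm ([…]), gated on viable FSC/SSC cells. Inhibition is the percentage decrease in GFP versus 0.1% solvent control. Assays were run in triplicate.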

Jurkat [2] = test: Cytotoxicity against human Jurkat T cells assessed as viable cells at 10 uM after 24 hrs by flow cytometry; format: functional; details: read-out: Activity
Procedure, shortened: (§2)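 FRT-Jurkat TNF reporter cells were exposed to compound (racemic, 0.1% DMSO final) for 24 h and analysed by flow cytometry on FSC/SSC. Viable cells were counted as those inside the gate around the main population of solvent-only cells. Viability was confirmed by propidium iodide fluorescence at 570 nm (FL2). Assays were run in triplicate.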

Jurkat [3] = test: Inhibition of NF-kappaB-mediated TNF expression in human Jurkat T cells coexpressing GFP reporter gene at 1 uM by flow cytometry; format: cell-based; procedure, shortened: as §1
Jurkat [4] = test: Cytotoxicity against human Jurkat T cells assessed as viable cells at 0.1 uM after 24 hrs by flow cytometry; format: functional; details: read-out: Activity; procedure, shortened: as §2
Jurkat [5] = test: Cytotoxicity against human Jurkat T cells assessed as cell death at 10 uM after 24 hrs by flow cytometry; format: functional
Procedure, shortened: (§3)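 Jurkat T cells treated 24 h with compound (final DMSO 0.1%); cell death taken as % of cells with reduced size and granularity on flow cytometric forward- vs side-scatter plot, outside gate set on major solvent-only population; viability confirmed by propidium iodide staining (570 nm, FL2). Triplicate, racemic compounds.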

Jurkat [6] = test: Induction of apoptosis in human Jurkat T cells at 0.1 uM after 24 hrs by flow cytometry; format: functional
Procedure, shortened: (§4)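 Jurkat T cells were treated with compound for 24 h, with DMSO-only and untreated controls, then stained with a FITC-labelled substrate for cleaved caspase-3 (NucView-488). The apoptotic fraction was the percentage of cells with increased green fluorescence by flow cytometry. Cell death, taken as reduced size and granularity on FSC/SSC, was measured in parallel. Assays were run in triplicate.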

Jurkat [7] = test: Inhibition of NF-kappaB-mediated TNF expression in human Jurkat T cells coexpressing GFP reporter gene at 10 uM by flow cytometry; format: cell-based; procedure, shortened: as §1
Jurkat [8] = test: Inhibition of NF-kappaB-mediated TNF expression in human Jurkat T cells coexpressing GFP reporter gene at 0.1 uM by flow cytometry; format: cell-based; procedure, shortened: as §1
PBMC [9] = test: Cytotoxicity against human PBMC assessed as cell death at 1 to 10 uM; format: cell-based
PBMC [10] = test: Inhibition of PMA-induced TNF production in human PBMC at 1 uM by RT-PCR; format: functional, cell-based
Procedure, shortened: (§5)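 PBMCs from healthy volunteers were freshly isolated, activated, and cultured with compound or DMSO for 2 h. Endogenous TNF mRNA was quantified by reverse transcription and real-time PCR (50 cycles: 95 °C 10 s, 55 °C 15 s, 72 °C 20 s) and normalised to β-actin.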

Jurkat [11] = test: Induction of apoptosis in human Jurkat T cells at 10 uM after 24 hrs by flow cytometry; format: functional
Procedure, shortened: (§6)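 Apoptosis in Jurkat T cells after 24 h compound exposure: cells stained with FITC-labelled substrate for cleaved caspase-3 (NucView-488), % cells with increased green fluorescence counted by flow cytometry with positivity gate; solvent (0.1% DMSO) and untreated controls. Triplicate, racemic compounds; three independent experiments.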

Jurkat [12] = test: Cytotoxicity against human Jurkat T cells assessed as cell death at 0.1 uM after 24 hrs by flow cytometry; format: functional; procedure, shortened: as §3
Jurkat [13] = test: Induction of apoptosis in human Jurkat T cells at 1 uM after 24 hrs by flow cytometry; format: functional; procedure, shortened: as §6
Jurkat [14] = test: Cytotoxicity against human Jurkat T cells assessed as viable cells at 1 uM after 24 hrs by flow cytometry; format: functional; details: read-out: Activity; procedure, shortened: as §2
PBMC [15] = test: Inhibition of PMA-induced TNF production in human PBMC at 10 uM by RT-PCR; format: functional, cell-based; procedure, shortened: as §5
Jurkat [16] = test: Cytotoxicity against human Jurkat T cells assessed as cell death at 100 uM after 24 hrs by flow cytometry; format: functional; procedure, shortened: as §3
Jurkat [17] = test: Induction of apoptosis in human Jurkat T cells at 100 uM after 24 hrs by flow cytometry; format: functional; procedure, shortened: as §4

Compound: O=CC#Cc1ccc2c(c1)C(=O)N(C1CCC(=O)NC1=O)C2=O (racemic)
- inhibition (Jurkat [1]): 85%
- viability at 10 µM (Jurkat [2]): 25%
- inhibition (Jurkat [3]): 5%
- viability at 0.1 µM (Jurkat [4]): 96%
- Activity (Jurkat [5]): 86%
- Activity (Jurkat [6]): 7%
- inhibition (Jurkat [7]): 86%
- inhibition (Jurkat [8]): 4%
- Activity (PBMC [9]): Active
- Activity (PBMC [10]): Active
- Activity (Jurkat [11]): 84%
- Activity (Jurkat [12]): 4%
- Activity (Jurkat [13]): 7%
- viability at 1 µM (Jurkat [14]): 95%
- Activity (PBMC [15]): Active

Compound: CC(C)Cc1ccc(-c2cccc3c2C(=O)N(C2CCC(=O)NC2=O)C3=O)cc1 (racemic)
- inhibition (Jurkat [1]): 86%
- viability at 10 µM (Jurkat [2]): 90%
- Activity (Jurkat [16]): 94%
- Activity (Jurkat [17]): 96%
- inhibition (Jurkat [7]): 7%
- Activity (Jurkat [11]): 7%

Compound: O=C1CCC(N2C(=O)c3cccc(C#Cc4ccccc4)c3C2=O)C(=O)N1 (racemic)
- inhibition (Jurkat [1]): 13%

Compound: CC(C)(C)C#Cc1cccc2c1C(=O)N(C1CCC(=O)NC1=O)C2=O (racemic)
- inhibition (Jurkat [1]): 24%

Compound: O=C1CCC(N2C(=O)c3ccc(C#CCO)cc3C2=O)C(=O)N1 (racemic)
- inhibition (Jurkat [1]): 10%

Compound: O=C1CCC(N2C(=O)c3ccc(-c4ccccc4)cc3C2=O)C(=O)N1 (racemic)
- inhibition (Jurkat [1]): 12%

Compound: CC(C)(O)C#Cc1ccc2c(c1)C(=O)N(C1CCC(=O)NC1=O)C2=O (racemic)
- inhibition (Jurkat [1]): 20%

Compound: CC(C)(O)C#Cc1cccc2c1C(=O)N(C1CCC(=O)NC1=O)C2=O (racemic)
- inhibition (Jurkat [1]): 6%

Compound: Cc1ccc(-c2cccc3c2C(=O)N(C2CCC(=O)NC2=O)C3=O)cc1 (racemic)
- inhibition (Jurkat [1]): 10%

Compound: CC(=O)c1ccc(-c2ccc3c(c2)C(=O)N(C2CCC(=O)NC2=O)C3=O)cc1 (racemic)
- inhibition (Jurkat [1]): 26%

Compound: CNCC#Cc1ccc2c(c1)C(=O)N(C1CCC(=O)NC1=O)C2=O (racemic)
- inhibition (Jurkat [1]): 10%

Compound: O=C1CCC(N2C(=O)c3cccc(-c4ccccc4)c3C2=O)C(=O)N1 (racemic)
- inhibition (Jurkat [1]): 14%

Compound: O=C1CCC(N2C(=O)c3cccc(-c4ccc(O)cc4)c3C2=O)C(=O)N1 (racemic)
- inhibition (Jurkat [1]): 19%

Compound: CC(C)Oc1ccc(-c2cccc3c2C(=O)N(C2CCC(=O)NC2=O)C3=O)cc1 (racemic)
- inhibition (Jurkat [1]): 47%
- viability at 10 µM (Jurkat [2]): 90%
- Activity (Jurkat [16]): 33%
- Activity (Jurkat [17]): 30%
- inhibition (Jurkat [7]): 8%
- Activity (Jurkat [11]): 8%

Compound: NC(=O)c1ccc(-c2ccc3c(c2)C(=O)N(C2CCC(=O)NC2=O)C3=O)cc1 (racemic)
- inhibition (Jurkat [1]): 10%

Compound: CC(C)Oc1ccc(-c2ccc3c(c2)C(=O)N(C2CCC(=O)NC2=O)C3=O)cc1 (racemic)
- inhibition (Jurkat [1]): 59%
- viability at 10 µM (Jurkat [2]): 90%
- Activity (Jurkat [16]): 51%
- Activity (Jurkat [5]): 14%
- Activity (Jurkat [17]): 34%
- inhibition (Jurkat [7]): 10%
- Activity (Jurkat [11]): 12%

Compound: O=C1CCC(N2C(=O)c3ccccc3C2=O)C(=O)N1 (racemic) [THALIDOMIDE]
- inhibition (Jurkat [1]): 6%
- Activity (Jurkat [5]): 6%
- Activity (Jurkat [17]): 9%
- inhibition (Jurkat [7]): 4%
- Activity (Jurkat [11]): 7%

Compound: O=C1CCC(N2C(=O)c3ccc(C#Cc4ccccc4)cc3C2=O)C(=O)N1 (racemic)
- inhibition (Jurkat [1]): 6%

Compound: O=C1CCC(N2C(=O)c3cccc(C#CCO)c3C2=O)C(=O)N1 (racemic)
- inhibition (Jurkat [1]): 7%

Compound: CC(C)(C)C#Cc1ccc2c(c1)C(=O)N(C1CCC(=O)NC1=O)C2=O (racemic)
- inhibition (Jurkat [1]): 19%

Compound: CC(=O)c1ccc(-c2cccc3c2C(=O)N(C2CCC(=O)NC2=O)C3=O)cc1 (racemic)
- inhibition (Jurkat [1]): 17%

Compound: O=C1CCC(N2C(=O)c3ccc(-c4ccc(O)cc4)cc3C2=O)C(=O)N1 (racemic)
- inhibition (Jurkat [1]): 11%

Compound: N#CCCCC#Cc1ccc2c(c1)C(=O)N(C1CCC(=O)NC1=O)C2=O (racemic)
- inhibition (Jurkat [1]): 12%

Compound: Cc1ccc(-c2ccc3c(c2)C(=O)N(C2CCC(=O)NC2=O)C3=O)cc1 (racemic)
- inhibition (Jurkat [1]): 14%

Compound: N#CCCCC#Cc1cccc2c1C(=O)N(C1CCC(=O)NC1=O)C2=O (racemic)
- inhibition (Jurkat [1]): 9%

Compound: NC(=O)c1ccc(-c2cccc3c2C(=O)N(C2CCC(=O)NC2=O)C3=O)cc1 (racemic)
- inhibition (Jurkat [1]): 14%

Compound: CC(C)Cc1ccc(-c2ccc3c(c2)C(=O)N(C2CCC(=O)NC2=O)C3=O)cc1 (racemic)
- inhibition (Jurkat [1]): 90%
- viability at 10 µM (Jurkat [2]): 89%
- Activity (Jurkat [16]): 21%
- Activity (Jurkat [5]): 6%
- Activity (Jurkat [17]): 22%
- inhibition (Jurkat [7]): 5%
- Activity (Jurkat [11]): 7%
